Experimental data published in publication PMC5260928 (Bioorganic & medicinal chemistry, 2016).

Key:
[1] = target: gp41 hydrophobic pocket (Fe(envC)3) (Human immunodeficiency virus type 1 group M subtype B, UniProt P04578); assay: Surface plasmon resonance; assay type: binding, HIV-1; conditions: for kd: SPR 1:1 binding kinetic analysis, RUmax fixed; for kd1 / kd2: bivalent binding model
HIV-1 Ba-L and IIIB = assay: Virus-cell fusion; assay type: cell-based; conditions: for activity against VCF: result in words; for IC50: Human immunodeficiency virus 1, BAL|IIIB, read-out: IC50 against VCF
How it was run: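 MAGI-CCR5 cells, 10,000 per well, grown overnight in DMEM with 10% FBS. Medium replaced with test compound at 6 dilutions, each in triplicate. HIV-1 Ba-L (CCR5-tropic) or IIIB (CXCR4-tropic) added at ~10 TCID50/well. Assay run at 2% serum and incubated 48 h. Read-out is Tat-induced β-Gal expression by chemiluminescence.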

HIV-1 Ba-L = assay: CCR5-tropic MAGI antiviral assay; assay type: cell-based; conditions: Ba-L virus
HIV-1 IIIB = assay: CXCR4-tropic MAGI antiviral assay; assay type: cell-based; conditions: IIIB virus
[2] = target: gp41 hydrophobic pocket (Fe(env2.0)3) (Human immunodeficiency virus type 1 group M subtype B, UniProt P04578); assay: Fluorescence competitive binding assay for the hydrophobic pocket, Fe; set-up: species or system HIV-1; conditions: for Ki: Inhibition constant KI, dimers, 1:1 binding model with Rt = 7.2 µM, poor fit; for improvement (reduction) of KI over the respective monomer: compared with monomers 3 and 4
HXB2 Env = conditions: read-out: IC50 CCF; cell-cell fusion, three-subunit peptidomimetics; cited from earlier work

Compound: Nc1ccc(C(=O)N[C@@H](Cc2c[nH]c3ccccc23)C(=O)O)cc1OCCc1c[nH]c2ccccc12 [Compound 3, H2N-[Trp]-Trp-OH]
- kd [1]: 0.834 s⁻¹
- activity against VCF (HIV-1 Ba-L and IIIB): ineffective

Compound: Nc1ccc(C(=O)N[C@@H](Cc2c[nH]c3ccccc23)C(=O)O)cc1OCc1ccc(Cl)cc1 [Compound 4, H2N-[Phe4Cl]-Trp-OH]
- kd [1]: 0.820 s⁻¹
- activity against VCF (HIV-1 Ba-L and IIIB): ineffective

Compound: O=C(CCC(=O)Nc1ccc(C(=O)N[C@@H](Cc2c[nH]c3ccccc23)C(=O)O)cc1OCCc1c[nH]c2ccccc12)NCCOCCOCCOCCNC(=O)CCC(=O)Nc1ccc(C(=O)N[C@@H](Cc2c[nH]c3ccccc23)C(=O)O)cc1OCCc1c[nH]c2ccccc12 [Compound 7]
- residual fusion activity at plateau of antiviral activity (HIV-1 Ba-L): ~ 20%
- residual fusion activity at plateau of antiviral activity (HIV-1 IIIB): ~ 6%
- Ki [2]: 1 µM
- kd [1]: 0.060 s⁻¹
- kd1 [1]: 0.0869 s⁻¹
- kd2 [1]: 0.0145 s⁻¹
- IC50 (HIV-1 Ba-L and IIIB): 3 to 5 µM

Compound: O=C(CCC(=O)Nc1ccc(C(=O)N[C@@H](Cc2c[nH]c3ccccc23)C(=O)O)cc1OCc1ccc(Cl)cc1)NCCOCCOCCOCCNC(=O)CCC(=O)Nc1ccc(C(=O)N[C@@H](Cc2c[nH]c3ccccc23)C(=O)O)cc1OCc1ccc(Cl)cc1 [Compound 8]
- Ki [2]: 5.3 µM
- kd [1]: 0.037 s⁻¹
- kd1 [1]: 0.0638 s⁻¹
- kd2 [1]: 0.0033 s⁻¹
- IC50 (HIV-1 Ba-L and IIIB): 3 to 5 µM

Compound: O=C(CCc1c[nH]c2ccccc12)NCCCCCC(=O)Nc1ccc(C(=O)N[C@@H](Cc2c[nH]c3ccccc23)C(=O)O)cc1OCCc1c[nH]c2ccccc12 [Compound 10]
- improvement (reduction) of KI over the respective monomer [2]: 6 fold
- kd [1]: 0.093 s⁻¹
- IC50 (HIV-1 Ba-L and IIIB): 13 to 17 µM

Compound: O=C(CCc1c[nH]c2ccccc12)NCCCCCC(=O)Nc1ccc(C(=O)N[C@@H](Cc2c[nH]c3ccccc23)C(=O)O)cc1OCc1ccc(Cl)cc1 [Compound 11]
- improvement (reduction) of KI over the respective monomer [2]: 6 fold
- kd [1]: 0.186 s⁻¹
- IC50 (HIV-1 Ba-L and IIIB): 13 to 17 µM

Compound: H2N-Asn-[Trp]-Trp-COOH
- IC50 (HXB2 Env): 6 µM

Compound: H2N-Trp-[Trp]-Leu-COOH
- IC50 (HXB2 Env): 5 µM
